Measured values published in PMC3947005 (Cancer research, 2013).

Columns and labels:
sMPNST cells = test: CellTiter-Glo ATP luminescence assay, dose response; format: cell-based, mouse; details: rapamycin alone
pS6 in sMPNST cells = test: pS6 Western blot; format: cell-based, mouse; details: 0.05 µM (50 nM) for 30 or 60 min
Procedure, shortened: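 Mouse sMPNST cells exposed to test compound at 0.05 µM (50 nM) for 30 or 60 min. Cells collected, trypsinized and lysed in RIPA buffer. Lysates resolved on 5–20% SDS-PAGE gels and probed for phospho-S6.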

[1] = tested on: MPNSTs from the cis-Nf1+/-;p53+/- mouse model; details: ref [7], [44]; cited from earlier work
pERK in sMPNST cells = test: Phospho-ERK Western blot; format: cell-based, mouse; details: 10 µM for 30 minutes
Procedure, shortened: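 Mouse sMPNST cells treated with test compound at 10 µM for 30 min, then trypsinized and lysed in RIPA buffer. Lysates run on 5–20% SDS-PAGE gels and immunoblotted for phospho-ERK and total ERK, with αTubulin or GAPDH as loading reference.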

pAKT in sMPNST cells = test: Phospho-AKT Western blot; format: cell-based, mouse; details: 20 µM for 30 or 60 minutes
Procedure, shortened: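 Mouse sMPNST cells exposed to a PI3K-inhibitor test compound at 20 µM for 30 or 60 min. Cells collected, trypsinized and lysed in RIPA buffer. Lysates resolved on 5–20% SDS-PAGE gels and immunoblotted for phospho-AKT and total AKT, with αTubulin or GAPDH as loading reference.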

In the case of `CO[C@H]1C[C@@H]2CC[C@@H](C)[C@@](O)(O2)C(=O)C(=O)N2CCCC[C@H]2C(=O)O[C@H]([C@H](C)C[C@@H]2CC[C@@H](O)[C@H](OC)C2)CC(=O)[C@H](C)/C=C(\C)[C@@H](O)[C@@H](OC)C(=O)[C@H](C)C[C@H](C)/C=C/C=C/C=C/1C` [rapamycin], the “sMPNST cellular growth response” value (sMPNST cells) is listed as “relatively resistant”, the pS6 levels (pS6 in sMPNST cells) is listed as “decreased pS6 levels” and the “inhibition of MPNSTs” value [1] is listed as “inhibit MPNSTs”.

With `N#CC(=C(/N)Sc1ccccc1N)/C(C#N)=C(/N)Sc1ccccc1N` [U0126] the Phospho-ERK inhibition (pERK in sMPNST cells) was “verified by Western blotting”.

For `c1cc(CN2CCCNCCNCCCNCC2)ccc1CN1CCCNCCNCCCNCC1` [AMD3100], the “inhibition of MPNSTs” value [1] is listed as “inhibit MPNSTs”.

With `O=c1cc(N2CCOCC2)oc2c(-c3ccccc3)cccc12` [LY294002] the pAKT inhibition (pAKT in sMPNST cells) was “effective pAKT inhibition”.
